Experiment [1] is described as follows: Proteolysis targeting chimera activity in human MCF7 cells assessed as induction of E3 ubiquitin ligase-mediated ERalpha degradation by proteasome after 24 hrs by in-cell Western assay. Format: cell-based. The settings on record: MCF7, 24 h. The procedure, abridged:
(§1)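 MCF-7 cells in stripped medium were dosed across a concentration range (log ~10^-11 to 10^-5 M) for 24 h, and ERα was quantified by in-cell Western. Average ± SEM of 4 measurements, n = 3 unless noted. IC50 derived from the dose-response curve. Efficacy is the ERα level at the highest dose, as % of vehicle control.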

For experiment [2], the system named is MCF7. Briefly: Proteolysis targeting chimera activity in human MCF7 cells assessed as induction of E3 ubiquitin ligase-mediated ERalpha level after 24 hrs by in-cell Western assay relative to control. Format: cell-based. Also on record: concentration or dose not given beside the values. The method in brief: as §1
For experiment [3], the system named is MCF7. Briefly: Antiproliferative activity against human MCF7 cells assessed as cell proliferation after 6 days by MTT assay relative to control. Format: functional. Also on record: concentration or dose not given beside the values. The method in brief: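 MCF-7 cells kept in complete medium, dosed across a concentration range (log scale ~10^-11 to 10^-5 M) for 6 days; cell density read by MTT. Average ± SEM of 4 measurements, n = 3 unless noted. IC50 taken from dose-response. Efficacy given as relative proliferation rate at highest dose versus vehicle, with the fulvestrant level set to zero.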
A general note: Formazan colour is commonly taken as a measure of viable cells.

For experiment [4], the target named is T1, Estrogen receptor (Homo sapiens) (UniProt P03372).
T1 sequence (whole entry): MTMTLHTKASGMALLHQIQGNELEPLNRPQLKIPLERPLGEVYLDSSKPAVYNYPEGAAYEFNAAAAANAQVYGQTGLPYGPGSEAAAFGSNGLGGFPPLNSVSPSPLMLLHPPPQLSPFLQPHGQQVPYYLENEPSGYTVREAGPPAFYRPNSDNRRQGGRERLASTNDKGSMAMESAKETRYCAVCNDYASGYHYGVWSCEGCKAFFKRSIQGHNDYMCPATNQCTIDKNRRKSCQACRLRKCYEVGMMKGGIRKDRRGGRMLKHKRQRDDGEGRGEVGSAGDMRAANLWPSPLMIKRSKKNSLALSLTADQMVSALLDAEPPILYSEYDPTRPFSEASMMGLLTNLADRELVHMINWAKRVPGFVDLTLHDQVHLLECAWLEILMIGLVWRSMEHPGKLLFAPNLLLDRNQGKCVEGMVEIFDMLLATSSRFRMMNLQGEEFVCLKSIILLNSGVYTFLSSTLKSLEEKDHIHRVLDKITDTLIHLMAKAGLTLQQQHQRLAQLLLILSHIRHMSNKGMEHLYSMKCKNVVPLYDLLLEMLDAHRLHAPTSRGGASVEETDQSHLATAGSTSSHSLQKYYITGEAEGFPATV
Nature of the experiment: Displacement of [3H]estradiol from human full length ERalpha after 18 to 24 hrs by scintillation counting method.

Experiment [5] deals with MCF7. Nature of the experiment: Antiproliferative activity against human MCF7 cells after 6 days by MTT assay. The settings on record: MCF7, 144 h.
The target in experiment [6] is T1, Estrogen receptor (Homo sapiens). Briefly: Antagonist activity at ERalpha in human […] assessed as inhibition of estradiol-induced PgR gene expression level at 3 uM after 24 hrs by qRT-PCR method. Format: cell-based. The procedure, abridged:
(§2)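 MCF-7 cells exposed 24 h to 3 µM compound with or without 1 nM estradiol (E2); transcript levels of PgR, pS2 and GREB1 quantified by qRT-PCR.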
On the technique in general: Real-time PCR tracks product formation cycle by cycle.

Experiment [7] has the same target. Nature of the experiment: Antagonist activity at ERalpha in human […] assessed as inhibition of estradiol-induced pS2 gene expression level at 3 uM after 24 hrs by qRT-PCR method. The experiment is classed as cell-based. The procedure, abridged: as §2
For experiment [8] the target is unchanged. Nature of the experiment: Antagonist activity at ERalpha in human […] assessed as inhibition of estradiol-induced GREB1 gene expression level at 3 uM after 24 hrs by qRT-PCR method. Format: cell-based. The procedure, abridged: as §2
Experiment [9] has as its system MCF7. Briefly: Proteolysis targeting chimera activity in human MCF7 cells assessed as induction of E3 ubiquitin ligase-mediated ERalpha level after 24 hrs by in presence of proteasome inhibitor MG132 by in-cell Western assay. Format: cell-based.

The source made the active and inactive calls. No cut-off for these calls is given here. A value given as a limit tells only on which side of the number the result lay.

As usually defined, the IC50 is the concentration at which inhibition is half-maximal. `O=C(NCCCCOc1ccc(C(=C2C3CC4CC(C3)CC2C4)c2ccc(O)cc2)cc1)C12CC3CC(CC(C3)C1)C2`: the IC50 in experiment [1] was found to be 6 nM; in experiment [5], 13 nM. Also, the Activity in experiment [2] worked out at 51%; in experiment [3], 13%. Also, the RBA in experiment [4] is 11%.

For the molecule `C[C@]12CC[C@@H]3c4ccc(O)cc4C[C@@H](CCCCCCCCC[S+]([O-])CCCC(F)(F)C(F)(F)F)[C@H]3[C@@H]1CC[C@@H]2O` (stereo partly specified) [FULVESTRANT], the IC50 in experiment [1] and in experiment [5] was < 0.1 nM throughout. Also, the values for the Activity in experiment [2] and in [3] were 9% and 0%, respectively. In experiment [4], this molecule showed an RBA of 61%.

`CC(C)(C)OC(=O)N[C@@H](Cc1ccccc1)C(=O)NCCCCOc1ccc(C(=C2C3CC4CC(C3)CC2C4)c2ccc(O)cc2)cc1`: the values for the IC50 in [1] and in [5] were 307 nM and 7 nM, respectively. In addition, the Activity amounted to 71% in experiment [2] and 25% in [3]. The same molecule displayed an RBA in experiment [4] of 14%.

Regarding `CC(C)C[C@H](NC(=O)OC(C)(C)C)C(=O)NCCCCOc1ccc(C(=C2C3CC4CC(C3)CC2C4)c2ccc(O)cc2)cc1`, the 50% inhibitory concentration (IC50) in experiment [1] was 636 nM; in experiment [5], 36 nM. In addition, the Activity in experiment [2] was determined as 56%; in experiment [3] it was 20%. The RBA in [4] amounted to 14%.

On to `O=C(NCCCCOc1ccc(C(=C2C3CC4CC(C3)CC2C4)c2ccc(O)cc2)cc1)[C@H]1CC[C@H](C(F)(F)F)CC1`, for which the IC50 in [1] was determined as 2 nM; in experiment [5], 0.5 nM. Further, the Activity came to 31% in [2] and 13% in experiment [3]. This molecule gave an RBA in experiment [4] of 10%. Moreover, the inhibition entry in [6], in experiment [7] and in experiment [8] was “Active” each time.

On to `CC(C)(C)OC(=O)N[C@@H](Cc1c[nH]c2ccccc12)C(=O)NCCCCOc1ccc(C(=C2C3CC4CC(C3)CC2C4)c2ccc(O)cc2)cc1`, for which the IC50 in experiment [1] came out at 0.5 nM; in [5], 16 nM. In addition, the Activity in experiment [2] worked out at 45%; in experiment [3], 16%. Besides, in experiment [4], the RBA was 20%. The inhibition entry in [6], in [7] and in [8] was “Active” each time.

`O=C(NCCCCOc1ccc(C(=C2C3CC4CC(C3)CC2C4)c2ccc(O)cc2)cc1)C1CCC(F)(F)CC1`: the Activity came out at 67% in experiment [2] and 20% in experiment [3]. In [4], this molecule registered an RBA of 30%. The same molecule displayed a concentration for half-maximal inhibition (IC50) in [5] of 4 nM.

With `O=C(NCCCCOc1ccc(C(=C2C3CC4CC(C3)CC2C4)c2ccc(O)cc2)cc1)C1CCCCCC1`, the Activity was 76% in [2] and 15% in [3]. Moreover, the RBA in experiment [4] is 30%. Moreover, the IC50 in experiment [5] turned out to be 5 nM.

On to `CC12CC3CC(C)(C1)CC(C(=O)NCCCCOc1ccc(C(=C4C5CC6CC(C5)CC4C6)c4ccc(O)cc4)cc1)(C3)C2`, for which the IC50 in [1] was 10 nM; in [5], 5 nM. For the same molecule, the Activity in experiment [2] is 42%; in [3] it was 57%. The same molecule came in with an RBA in experiment [4] of 6%.

Take `O=C(NCCOc1ccc(C(=C2C3CC4CC(C3)CC2C4)c2ccc(O)cc2)cc1)C12CC3CC(CC(C3)C1)C2`: the Activity in experiment [2] came out at 76%; in experiment [3], 16%. Further, the RBA in experiment [4] was 21%. Also, half-maximal inhibition in [5] (IC50) was put at 17 nM.

Take `O=C(NCCCOc1ccc(C(=C2C3CC4CC(C3)CC2C4)c2ccc(O)cc2)cc1)C12CC3CC(CC(C3)C1)C2`: the IC50 in experiment [1] was found to be 3 nM; in [5], 9 nM. Moreover, the Activity came out at 42% in experiment [2] and 13% in experiment [3]. In experiment [4], this molecule yielded an RBA of 26%. For the same molecule, the inhibition result in experiment [6], in [7] and in [8] was “Active” each time.

Regarding `O=C(NCCCCOc1ccc(C(=C2C3CC4CC(C3)CC2C4)c2ccc(O)cc2)cc1)[C@@H]1C[C@@H]2C=C[C@H]1C2`, the IC50 in experiment [1] was found to be 0.5 nM; in experiment [5], 9 nM. In addition, the figures for the Activity in experiment [2] and in experiment [3] were 53% and 42%, respectively. In experiment [4], the RBA is 37%.

On to `O=C(NCCCCOc1ccc(C(=C2C3CC4CC(C3)CC2C4)c2ccc(O)cc2)cc1)C12CC3CC(CC1C3)C2`, for which the IC50 in experiment [1] turned out to be 2 nM; in experiment [5], 12 nM. The figures for the Activity in experiment [2] and in experiment [3] were 71% and 42%, respectively. In [4], this molecule displayed an RBA of 17%.

For the molecule `O=C(NCCCCOc1ccc(C(=C2C3CC4CC(C3)CC2C4)c2ccc(O)cc2)cc1)C1CCC1`, the Activity amounted to 69% in [2] and 15% in experiment [3]. The molecule further displayed an RBA in experiment [4] of 70%. Further, in experiment [5], the IC50 amounted to 3 nM.

As to `O=C(NCCCCOc1ccc(C(=C2C3CC4CC(C3)CC2C4)c2ccc(O)cc2)cc1)C1CCCCC1`, the IC50 in experiment [1] was found to be 0.4 nM; in experiment [5], 0.6 nM. For the same molecule, the Activity is 35% in experiment [2] and 13% in experiment [3]. In experiment [4], the RBA amounted to 28%. Moreover, the result in [9] was inactive.

The values above are taken from ChEMBL document CHEMBL4196158, “New Class of Selective Estrogen Receptor Degraders (SERDs): Expanding the Toolbox of PROTAC Degrons” (ACS Med Chem Lett, 2018).
